Reference: ChEMBL document CHEMBL4811254, “Beyond Basicity: Discovery of Nonbasic DENV-2 Protease Inhibitors with Potent Activity in Cell Culture” (J Med Chem, 2021)
pEC50: −log10 of the molar value. Active and inactive are the calls of the source.

Legend:
Trypsin (Homo sapiens) = Trypsin (Homo sapiens) (UniProt P07477+P07478+P35030); assay: Inhibition of trypsin (unknown origin) using Boc-Val-Pro-Arg-AMC as substrate at 50 uM preincubated with enzyme for 15 mins followed by substrate addition and measured for 15 mins by fluorimetric assay; format: protein assay; conditions: time 30.0 min
[1] = biological target: Genome polyprotein (dengue virus type 2) (UniProt P29990); assay: Inhibition of DENV2 NS2B-NS3 protease expressed in Escherichia coli BL21 lambda(DE3) using FRET substrate preincubated with enzyme for 15 mins in presence of detergent CHAPS followed by substrate addition for 15 mins by fluorescence based analysis; conditions: time 30.0 min
[2] = biological target: Genome polyprotein (dengue virus type 2) (UniProt P29990); assay: Inhibition of NS2B-NS3 protease in DENV2proHeLa system assessed as inhibition of luciferase signal at 12.5 uM incubated for 24 hrs by luciferase reporter gene assay; format: cell-based; conditions: HeLa
Method in brief: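 Stable DENV2proHeLa cells seeded at 2 × 10⁴/well and dosed immediately, then incubated 24 h at 37 °C. Cells lysed 15 min at room temperature. Luciferase read with coelenterazine (2.75 μM in PBS) injection, luminescence 5 s. Triplicates; percent inhibition calculated relative to untreated control; background from cell-free wells.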

[3] = Cytotoxicity against human HeLa cells assessed as reduction in cell viability incubated for 24 hrs by CellTiter-Blue assay; format: cell-based
Method in brief: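 Viability by CellTiter-Blue in HeLa or Huh-7 cells exposed to compound dilutions. Plates run in parallel with the reporter assay (HeLa) or the virus titer assay (Huh-7).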

[4] = biological target: Prothrombin (Homo sapiens) (UniProt P00734); assay: Inhibition of thrombin in human plasma using Boc-Val-Pro-Arg-AMC as substrate at 25 uM preincubated with enzyme for 15 mins followed by substrate addition and measured for 15 mins by fluorimetric assay; format: cell-free; conditions: time 30.0 min
Genome polyprotein = Genome polyprotein (dengue virus type 2, UniProt P29990); assay: Inhibition of NS2B-NS3 protease in DENV2proHeLa system assessed as inhibition of luciferase signal incubated for 24 hrs by luciferase reporter gene assay; format: cell-based, HeLa
Method in brief: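 HeLa cells stably carrying the reporter system, 2 × 10⁴ per well, given inhibitor at seeding and held 24 h at 37 °C. Cells lysed 15 min at room temperature. Luciferase read for 5 s after injecting coelenterazine (2.75 μM in PBS). Triplicate wells per concentration; percent inhibition taken against untreated cells. EC50/EC90 from 4-parameter dose-response fit, background from cell-free wells subtracted.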

| SMILES | inhibition (Trypsin (Homo sapiens)) | inhibition [1] | inhibition [2] | CC50 at 24 h [3] | inhibition [4] | pEC50 (Genome polyprotein) |
| --- | --- | --- | --- | --- | --- | --- |
| NC(=O)c1ccc(CNC(=O)[C@@H](NC(=O)Cc2ccc(-c3ccccc3)cc2)c2ccc(OCc3ccccc3)cc2)cc1 | inactive | Active | 25% | > 50 µM | inactive | – |
| CCCCCC(=O)N[C@H](C(=O)NCc1ccc(C(N)=O)cc1)c1ccc(OCc2ccc(O)cc2)cc1 | inactive | Active | 43% | > 50 µM | inactive | – |
| CCCCCC(=O)N[C@@H](C(=O)NCc1ccc(C(N)=O)cc1)c1ccc(OCc2ccc(Cl)c(Cl)c2)cc1 | inactive | Active | 19% | > 50 µM | inactive | – |
| CCCCCC(=O)N[C@H](C(=O)NCc1ccc(C(N)=O)cc1)c1ccc(OCc2ccc(C(C)(C)C)cc2)cc1 | inactive | Active | < 10% | > 12.5 µM | inactive | – |
| CCCCCCCC(=O)N[C@H](C(=O)Nc1cccc(C(N)=O)c1)c1ccc(OCc2ccccc2)cc1 | inactive | – | 66% | > 12.5 µM | inactive | 5.66 |
| CCCCCCN[C@H](C(=O)NCc1ccc(C(N)=O)cc1)c1ccc(OCc2ccccc2)cc1 | inactive | Active | 19% | > 50 µM | inactive | – |
| CCCCCC(=O)N[C@H](C(=O)N1CCCCC1)c1ccc(OCc2ccccc2)cc1 | inactive | – | 58% | 29 µM | inactive | 4.89 |
| CCCCCC(=O)N[C@H](C(=O)Nc1ccc(CO)cc1)c1ccc(OCc2ccccc2)cc1 | inactive | – | 48% | > 50 µM | inactive | 4.74 |
| NC(=O)c1cccc(NC(=O)[C@@H](NC(=O)c2ccc(-c3ccccc3)cc2)c2ccc(OCc3ccccc3)cc2)c1 | inactive | – | 79% | > 100 µM | inactive | 5.77 |
| NC(=O)c1ccc(CNC(=O)[C@@H](NC(=O)c2cc3ccccc3s2)c2ccc(OCc3ccccc3)cc2)cc1 | inactive | – | 71% | > 50 µM | inactive | 5.18 |
| CCCCCC(=O)N[C@H](C(=O)NCc1ccc(OC)cc1)c1ccc(OCc2ccccc2)cc1 | inactive | – | 35% | > 50 µM | inactive | 4.55 |
| CCCCCC(=O)N[C@H](C(=O)NCCc1ccc(C(N)=O)cc1)c1ccc(OCc2ccccc2)cc1 | inactive | – | 62% | > 100 µM | inactive | 5.11 |
| COc1cccc(COc2ccc([C@H](NC(=O)c3ccc(Oc4ccccc4)cc3)C(=O)Nc3cccc(C(N)=O)c3)cc2)c1 | inactive | – | 73% | > 100 µM | inactive | 5.68 |
| CCCCCC(=O)N[C@H](C(=O)NCCc1ccc(O)cc1)c1ccc(OCc2ccccc2)cc1 | inactive | – | 58% | > 25 µM | inactive | 5.00 |
| NC(=O)c1cccc(NC(=O)[C@@H](NC(=O)c2ccc(Oc3cccc(Cl)c3)cc2)c2ccc(OCc3ccccc3)cc2)c1 | inactive | – | 87% | > 100 µM | inactive | 6.00 |
| CCCCCC(=O)N[C@H](C(=O)NCc1ccc(C(=O)NN)cc1)c1ccc(OCc2ccccc2)cc1 | inactive | Active | – | – | inactive | – |
